Most compounds without a hit are left out; they make up all but 6.8% or so of the library.
HSF1 inh: HSF1 inhibitors in luciferase reporter cells, primary screen, cell-based, NIH3T3, luminescence. AID 2098, 2009. 300,000 compounds, 0.77% hits. NIH3T3-HGL HSE-luciferase, MG132-induced, luminescence 8 h; stronger effect = lower value. activity change, negative = inhibition, % at 7.5 µM (by protocol);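 active = more than half of replicate wells show activity change below -50%, luminescence cut by over half; inconclusive = some wells, but at most half, below -50%; inactive = no replicate well below -50%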;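 note: luciferase reports HSF-1 transcriptional activity via heat shock element; 0% = median of DMSO wells and -100% = zero luminescence signal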
AI-2 QS mod: Vibrio harveyi AI-2 quorum sensing modulators, primary screen, JMH597 strain, luminescence/OD600 ratio; Vibrio harveyi JMH597 AI-2 luminescence/OD600 ratio, 9 h; stronger effect = lower value; strain lacks LuxN and CqsS sensors; 0 = neutral-control median; activity change, % at 7.5 µM; 300,000 compounds, 0.4% hits; AID 2094, 2009; in the data active = activity change below about -75%, passing the limit was not always enough; inconclusive = no clear call, values can overlap the other calls;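 note: luminescence divided by OD600 gain over 9 h not by final OD600 alone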
HCV core dimer: inhibitors of HCV core protein dimerization, primary screen, biochemical, TR-FRET, high-throughput | 300,000 compounds, 0.33% hits | inhibition, % at 5 µM | AID 1899, 2009 | TR-FRET GST/Flag-core106 dimerization, 1536-well;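 active = inhibition above the mean of all tested compounds plus 3 SD, set per screening campaign, cut at about 45% in these data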
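Material: GST/Flag-tagged HCV core106 proteins. Incubation: 4 h, 22.5 °C incubation. Read-out basis: inhibition (%) from 671 over 617 nm ratio. Measured by: TR-FRET, excitation 340 nm, emission 617 and 671 nm.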
PHOSPHO1 block: PubChem AID 1565; recombinant PHOSPHO1, absorbance phosphatase assay; inhibition, % at 13.3 µM; 290,000 compounds, 1.1% hits; in the data active = inhibition above about 60%
Target sequence (Q8TCT1 whole entry, looked up): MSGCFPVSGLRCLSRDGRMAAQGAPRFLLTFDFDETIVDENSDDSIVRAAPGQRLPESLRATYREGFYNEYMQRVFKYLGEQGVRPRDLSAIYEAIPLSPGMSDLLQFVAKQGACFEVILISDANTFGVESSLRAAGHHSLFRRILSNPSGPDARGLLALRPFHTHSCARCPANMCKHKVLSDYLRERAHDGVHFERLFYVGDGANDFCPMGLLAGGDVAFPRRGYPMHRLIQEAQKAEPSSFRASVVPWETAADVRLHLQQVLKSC
HSF1 activator: HSF-1 activators, primary screen, NIH3T3-HGL cells, MG132 stress, luminescence, single point | NIH3T3-HGL HSF-1 luciferase reporter, 8 h; 100% = twice DMSO control signal | activation, % at 9 µM | 300,000 compounds, 1.7% hits | AID 504408, 2011;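 active = mean replicate activation of at least 50% with a set share of replicates each reaching 50%; inconclusive = only one of those two conditions met; inactive = mean below 50% and too few replicates reaching it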;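 note: 0% = median of the neutral control wells and 100% = twice that signal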
ALR H2O2 inh: inhibitors of human ALR sulfhydryl oxidase, primary screen, biochemical, H2O2 detection, HRP-luminol luminescence, single point; inhibition, % (no concentration beside the values); FAD-linked sulfhydryl oxidase ALR (Homo sapiens), P55789; 290,000 compounds, 3.8% hits; purified ALR, DTT oxidation; AID 485317, 2010;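 active = mean replicate inhibition above about 79%, with every replicate also reaching it, limit read from the data; inconclusive = only one of the two criteria met; inactive = mean below limit and not every replicate reaching it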
Target sequence (P55789 whole entry, looked up): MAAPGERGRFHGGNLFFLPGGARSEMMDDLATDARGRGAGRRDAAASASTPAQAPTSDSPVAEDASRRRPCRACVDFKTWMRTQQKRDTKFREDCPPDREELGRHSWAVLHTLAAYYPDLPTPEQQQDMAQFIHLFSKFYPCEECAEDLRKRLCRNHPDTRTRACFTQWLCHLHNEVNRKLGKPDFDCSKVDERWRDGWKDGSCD
* marks the source's active call; other numbers are inactive results; ? = inconclusive; . = not tested or not shown.

SMILES | HSF1 inh | AI-2 QS mod | HCV core dimer | PHOSPHO1 block | HSF1 activator | ALR H2O2 inh
COc1ccccc1Nc1nnc(SCC(=O)N2CCCC2)s1 | -4 | 29 | -6 | 13 | 12 | .
O=C(CSc1ncccn1)NC(=O)c1ccccc1 | -1 | . | 2 | 30 | -1 | 0
Cc1ccc(S(=O)(=O)N2CCN(C(=O)COC(=O)CCOc3ccc(C(C)(C)C)cc3)CC2)cc1 | -4 | -11 | 5 | . | -2 | 9
COc1ccccc1OCCCOc1ccc([N+](=O)[O-])cc1Cl | 57 | 1 | -2 | 27 | 65* | .
O=C(CCN1CCCCO1)N1CCCC(N2CCN(c3ccc(F)cc3)CC2)C1 (configuration not stated) | -1 | 4 | -15 | 58 | 14 | 97*
O=C1C(Cl)=C(N2CCCCC2)C(=O)C(Cl)=C1c1cnc(N2CCCCC2)s1 | -7 | 23 | . | -14 | -3 | .
Cc1cccc(OCc2n[nH]c(=S)o2)c1 | -4 | 25 | -5 | 98* | 18 | 44
Cc1cc2c(N3CCCCC3C)ncnc2s1 (configuration not stated) | -2 | 25 | -4 | 7 | -3 | 97*
O=C(Nc1ccc(F)cc1F)c1ccccc1NC(=O)C1CC=CCC1C(=O)O (configuration not stated) | 0 | 19 | -5 | 8 | -6 | -7
CC(C)(CNC(=O)c1ccc(NS(=O)(=O)c2ccc(Br)cc2)cc1)N1CCOCC1 | 2 | 9 | -4 | . | 4 | 2
COc1ccc(CCN2CC(C(=O)Nc3ccccc3F)CC2=O)cc1OC (configuration not stated) | -2 | 14 | 2 | . | 7 | -17
Oc1ccccc1/C=N/NC(=S)NC1CC2CC1C1C=CCC21 (configuration not stated) | 10 | 32 | 2 | 3 | 18 | -3
CC(C)(C)c1csc(NC(=O)C2=COCCO2)n1 | 16 | 18 | 1 | . | 32 | .
O=C(c1cc(-c2cccnc2)nc2ccccc12)N1CCCc2ccccc21 | -2 | 15 | 1 | -16 | -20 | 95*
CC(=O)N1CCN(C(=O)c2cc(C)nc3ccccc23)CC1 | -4 | -4 | 12 | 60* | 3 | 0
CC(=O)c1sc(NC(=O)c2ccc(C(C)(C)C)cc2)nc1C | -15 | 29 | 19 | 14 | -13 | -17
Oc1ccc(C=Nc2ccc3ncccc3c2)c(O)c1 | 6 | 30 | 63* | 10 | 2 | 4
Cc1ccc2nc(C)c(C(=O)N/N=C/c3cccc([N+](=O)[O-])c3)cc2c1 | 7 | 7 | 0 | -4 | 26 | 9
COc1ccc(N2CCN(CC(O)COCCOc3ccc(Br)cc3)CC2)cc1 (configuration not stated) | -66* | 4 | -6 | -10 | -74 | 97*
Cc1ccc(C(=O)NNS(=O)(=O)c2ccc(F)cc2)cc1 | -2 | 44 | -10 | 3 | 14 | 12
Cc1ccc(CNC(=O)NC2CCCCC2)cc1 | -5 | -89* | -5 | 9 | -3 | -7
Cc1ccc(NC(=O)Cc2nc(-c3c[nH]c(C(=O)N4CCCC4)c3)cs2)c(C)c1 | . | . | . | . | . | 98*
Cc1ccc(N2C(=O)CC(SCC(=O)Nc3ccc(S(N)(=O)=O)cc3)C2=O)cc1 (configuration not stated) | 24 | 6 | 0 | -7 | 46 | 99*
CCOP(=O)(c1ccc(N(C)C)cc1)C(O)c1ccc(OC)cc1 (configuration not stated) | -3 | 15 | 0 | . | 1 | -4
CC(=O)c1sc(NC(=O)CCN2C(=O)c3ccccc3C2=O)nc1C | -6 | -65 | 13 | 43 | 2 | -3
SMILES | HSF1 inh | AI-2 QS mod | HCV core dimer | PHOSPHO1 block | HSF1 activator | ALR H2O2 inh
COc1cc(/C=N/Nc2nc(N3CCCC3)nc(N3CCCC3)n2)ccc1O | 18 | 18 | -1 | -29 | 41 | 99*
COc1ccc(NC2CCCN(C(=O)c3ccc(OC)o3)C2)cc1 (configuration not stated) | 2 | 25 | -6 | 9 | 3 | 99*
CCNC(=O)O/N=C(\C)c1sc(-c2ccc(Cl)cc2)nc1C | 34 | 4 | 6 | 33 | 60* | 20
CCc1nc(NCc2ccco2)c2oc3ccccc3c2n1 | 17 | 19 | -1 | -10 | 34 | 88*
Cc1oc(-c2ccccc2)cc1C(=O)Nc1ccccc1 | 0 | 9 | 5 | -24 | -14 | -6
CCOC(=O)Cc1csc(NC(=O)c2ccoc2C)n1 | 16 | 1 | -3 | 0 | 57* | 4
CCOC(=O)N1CCN(C(=O)c2ccc3c(=O)n(-c4ccccc4F)c(=S)[nH]c3c2)CC1 | 3 | 11 | -2 | 8 | 8 | .
C=CCn1c(COc2ccc(Cl)cc2)nnc1SCC(=O)Nc1ccc(S(N)(=O)=O)cc1 | -5 | 16 | -3 | 4 | -5 | -7
CC1CCCCC1NC(=O)CNC(=O)c1cccs1 (configuration not stated) | -5 | 11 | -2 | . | -19 | 3
O=C(NC1CCCN(Cc2ccc(Cl)cc2)C1)c1c(F)ccc(F)c1F (configuration not stated) | 6 | 11 | 2 | 36 | 9 | 2
COc1cc(/C=N/NC(=O)c2cccc(N3CCCC3=O)c2)ccc1O | -6 | 10 | -14 | 17 | 3 | 100*
Cc1ccc2oc(C(=O)N(C)Cc3ccc(C)o3)c(C)c2c1 | 2 | 13 | 13 | -36 | 15 | 12
O=C(CSc1nc2ccccc2s1)Nn1cnnc1 | 1 | 38 | 1 | -18 | 9 | 99*
O=C(COC(=O)c1cc(-c2ccc(Cl)s2)nc2ccccc12)NCc1ccco1 | 20 | 8 | 39 | -11 | 29 | 92*
CCCCCC(=O)N/N=C(\C)c1ccccn1 | -4 | 19 | 6 | 11 | -21 | -8
O=C(Nc1cccc2ccccc12)c1cc2c(cc1Br)OCO2 | -24 | 7 | 4 | 25 | -34 | -22
